Experimental data reported in ChEMBL document CHEMBL5150021, “Identification of 5-(Aryl/Heteroaryl)amino-4-quinolones as Potent Membrane-Disrupting Agents to Combat Antibiotic-Resistant Gram-Positive Bacteria” (J Med Chem, 2022).
≈ marks a conversion by molar mass, not a printed value.

Tested on: Staphylococcus aureus
Experiment: Antibacterial activity against methicillin resistant Staphylococcus aureus FPR3757 assessed as inhibition of bacterial growth incubated for 24 hrs by CLSI based method
Assay type: functional
Details: read-out: MIC100
How it was run: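 It was mixed 1:1 with twofold serial compound dilutions and incubated stationary at 37 °C for 24 h. MIC was the lowest concentration giving complete inhibition of observable growth, with an oxacillin control.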

Compound	MIC
FC(F)(F)Oc1cccc2c(Nc3ccc(Cl)c(Cl)c3)cc(C(F)(F)F)nc12	0.5 µg/mL (≈ 1.13 µM)
FC(F)(F)Oc1cccc(Nc2cc(C(F)(F)F)nc3c(C(F)(F)F)cccc23)c1	1 µg/mL (≈ 2.27 µM)
FC(F)(F)c1cccc(Nc2cc(C(F)(F)F)nc3cc(C(F)(F)F)ccc23)c1	0.25 µg/mL (≈ 0.589 µM)
N#Cc1cccc(Nc2cc(C(F)(F)F)nc3cc(C(F)(F)F)ccc23)c1	> 32 µg/mL
Fc1ccc2c(Nc3cccc(OC(F)(F)F)c3)cc(C(F)(F)F)nc2c1	2 µg/mL (≈ 5.12 µM)
FC(F)(F)c1ccc2c(NC3CCCCC3)cc(C(F)(F)F)nc2c1	> 16 µg/mL
O=C(Nc1cc(C(F)(F)F)nc2cc(C(F)(F)F)ccc12)c1ccc(C(F)(F)F)cn1	> 32 µg/mL
COc1cccc(Nc2cc(C(F)(F)F)nc3cc(C(F)(F)F)ccc23)c1	> 64 µg/mL
FC(F)(F)c1ccc2c(Nc3cccc(I)c3)cc(C(F)(F)F)nc2c1	0.25 µg/mL (≈ 0.518 µM)
FC(F)(F)c1ccc(Nc2cc(N3CCOCC3)nc3cc(C(F)(F)F)ccc23)nc1	> 32 µg/mL
FC(F)(F)c1ccc2c(Nc3cccc4[nH]ncc34)cc(C(F)(F)F)nc2c1	> 32 µg/mL
Fc1cccc(Nc2cc(C(F)(F)F)nc3cc(C(F)(F)F)ccc23)c1	4 µg/mL (≈ 10.7 µM)
FC(F)(F)c1ccc(Nc2nc(C(F)(F)F)nc3nc(C(F)(F)F)ccc23)nc1	> 32 µg/mL
Cc1onc(-c2ccccc2)c1C(=O)N[C@@H]1C(=O)N2[C@@H]1SC(C)(C)[C@@H]2C(=O)O [OXACILLIN]	64 µg/mL (≈ 159 µM)
COC(=O)c1cc(Nc2cc(C(F)(F)F)nc3cc(C(F)(F)F)ccc23)ccn1	> 32 µg/mL
O=c1cc(C(F)(F)F)[nH]c2cc(C(F)(F)F)cc(Nc3cccc4[nH]ncc34)c12	2 µg/mL (≈ 4.85 µM)
FC(F)(F)c1ccc2c(Nc3ccncc3)cc(C(F)(F)F)nc2c1	> 32 µg/mL
CN(c1ccc(C(F)(F)F)cc1)c1cc(C(F)(F)F)nc2cc(C(F)(F)F)ccc12	> 32 µg/mL
Oc1cc(C(F)(F)F)nc2c(C(F)(F)F)cccc12	2 µg/mL (≈ 7.11 µM)
FC(F)(F)c1ccc2c(Nc3cccc(Cl)c3)cc(C(F)(F)F)nc2c1	0.25 µg/mL (≈ 0.64 µM)
FC(F)(F)c1ccc2c(Nc3nccs3)cc(C(F)(F)F)nc2c1	1 µg/mL (≈ 2.75 µM)
FC(F)(F)c1ccc(Nc2cc(N3CCNCC3)nc3cc(C(F)(F)F)ccc23)nc1	0.5 µg/mL (≈ 1.13 µM)
CN1Cc2cc(Nc3cc(C(F)(F)F)nc4cc(C(F)(F)F)ccc34)ccc2C1=O	> 32 µg/mL
Fc1ccc(Nc2cc(C(F)(F)F)nc3cc(C(F)(F)F)ccc23)cc1F	0.125 µg/mL (≈ 0.319 µM)
COc1ccc2c(Nc3ccc(C(F)(F)F)cn3)cc(C(F)(F)F)nc2c1	32 µg/mL (≈ 82.6 µM)

Compound	MIC
CN(C)S(=O)(=O)c1ccc2c(Nc3ccc(C(F)(F)F)cn3)cc(C(F)(F)F)nc2c1	8 µg/mL (≈ 17.2 µM)
CN(C)S(=O)(=O)c1ccc2c(Nc3cccc(OC(F)(F)F)c3)cc(C(F)(F)F)nc2c1	8 µg/mL (≈ 16.7 µM)
O=C1Cc2cc(Nc3cc(C(F)(F)F)nc4cc(C(F)(F)F)ccc34)ccc2N1	> 32 µg/mL
FC(F)(F)c1ccc2c(Nc3ccc(Cl)cc3)cc(C(F)(F)F)nc2c1	0.12 µg/mL (≈ 0.307 µM)
FC(F)(F)c1ccc2c(Nc3cccc(N4CCOCC4)c3)cc(C(F)(F)F)nc2c1	> 16 µg/mL
O[C@H]1C[C@H]2CC[C@@H](C1)N2c1cc(C(F)(F)F)nc2cc(C(F)(F)F)ccc12	> 32 µg/mL
FC(F)(F)c1ccc(Nc2cnnc3cc(C(F)(F)F)ccc23)nc1	> 32 µg/mL
FC(F)(F)Oc1cccc(Nc2cc(C(F)(F)F)nc3cc(OC(F)(F)F)ccc23)c1	1 µg/mL (≈ 2.19 µM)
Fc1ccc(Nc2nc(C(F)(F)F)nc3nc(C(F)(F)F)ccc23)cc1F	32 µg/mL (≈ 81.2 µM)
Fc1ccc(Nc2cnnc3cc(C(F)(F)F)ccc23)cc1F	> 32 µg/mL
Cn1cc(Nc2cc(C(F)(F)F)nc3cc(C(F)(F)F)ccc23)ccc1=O	> 32 µg/mL
FC(F)(F)c1ccc2c(Nc3ccc(Cl)c(Cl)c3)nc(C(F)(F)F)nc2c1	0.5 µg/mL (≈ 1.17 µM)
CC(=O)c1cccc(Nc2cc(C(F)(F)F)nc3cc(C(F)(F)F)ccc23)c1	> 128 µg/mL
Fc1ccc2nc(C(F)(F)F)cc(Nc3ccc(C(F)(F)F)cn3)c2c1F	16 µg/mL (≈ 40.7 µM)
FC(F)(F)c1ccc2c(N3CCc4cccnc43)cc(C(F)(F)F)nc2c1	> 32 µg/mL
FC(F)(F)c1ccc2c(Nc3ncccn3)cc(C(F)(F)F)nc2c1	> 32 µg/mL
CSc1cccc(Nc2cc(C(F)(F)F)nc3cc(C(F)(F)F)ccc23)c1	0.25 µg/mL (≈ 0.621 µM)
FC(F)(F)Oc1cccc2c(Nc3ccc(C(F)(F)F)cn3)cc(C(F)(F)F)nc12	1 µg/mL (≈ 2.27 µM)
CSc1ccc2c(O)cc(C(F)(F)F)nc2c1	640 µg/mL (≈ 2470 µM)
FC(F)(F)c1ccc2c(Nc3cc(Cl)ccn3)cc(C(F)(F)F)nc2c1	2 µg/mL (≈ 5.11 µM)
CC(C)c1ccccc1Nc1cc(C(F)(F)F)nc2cc(C(F)(F)F)ccc12	320 µg/mL (≈ 803 µM)
O=c1cc(C(F)(F)F)[nH]c2cc(C(F)(F)F)cc(Nc3ccc(C(F)(F)F)nn3)c12	1 µg/mL (≈ 2.26 µM)
FC(F)(F)c1cc(Nc2ccc(Cl)c(Cl)c2)c2cccc(C(F)(F)F)c2n1	0.5 µg/mL (≈ 1.18 µM)
FC(F)(F)c1ccc2c(NC[C@@H]3CCCN3)cc(C(F)(F)F)nc2c1	> 32 µg/mL
FC(F)c1cc(Nc2cccc(OC(F)(F)F)c2)c2ccc(C(F)(F)F)cc2n1	0.5 µg/mL (≈ 1.18 µM)

Compound	MIC
Oc1cc(C(F)(F)F)nc2cc(Cl)ccc12	20 µg/mL (≈ 80.8 µM)
FC(F)(F)Oc1ccc2c(Nc3ccc(Cl)c(Cl)c3)cc(C(F)(F)F)nc2c1	0.5 µg/mL (≈ 1.13 µM)
OCc1cccc(Nc2cc(C(F)(F)F)nc3cc(C(F)(F)F)ccc23)c1	> 16 µg/mL
FC(F)(F)c1ccc2c(Nc3ccc4c(c3)OCO4)cc(C(F)(F)F)nc2c1	> 4 µg/mL
FC(F)c1cc(Nc2ccc(Cl)c(Cl)c2)c2ccc(C(F)(F)F)cc2n1	1 µg/mL (≈ 2.46 µM)
FC(F)(F)Oc1cccc(Nc2cc(C(F)(F)F)nc3cc(C(F)(F)F)ccc23)c1	8 µg/mL (≈ 18.2 µM)
OC1CCCN(c2cc(C(F)(F)F)nc3cc(C(F)(F)F)ccc23)C1 (stereo not given)	> 32 µg/mL
FC(F)(F)c1ccc2c(Nc3ccc(N4CCOCC4)cc3)cc(C(F)(F)F)nc2c1	> 16 µg/mL
FC(F)(F)c1ccc(Nc2nc(C(F)(F)F)nc3cc(C(F)(F)F)ccc23)nc1	2 µg/mL (≈ 4.69 µM)
O=c1cc(C(F)(F)F)[nH]c2cc(C(F)(F)F)ccc12	5 µg/mL (≈ 17.8 µM)
CN(C)S(=O)(=O)c1ccc(Nc2cc(C(F)(F)F)cc3[nH]c(C(F)(F)F)cc(=O)c23)nc1	2 µg/mL (≈ 4.16 µM)
FC(F)(F)c1ccc(Nc2cc(N3CCOCC3)c3ccc(C(F)(F)F)cc3n2)nc1	8 µg/mL (≈ 18.1 µM)
FC(F)(F)Oc1cccc(Nc2cc(C(F)(F)F)nc3c(OC(F)(F)F)cccc23)c1	1 µg/mL (≈ 2.19 µM)
COc1ccc2c(Nc3ccc(Cl)c(Cl)c3)cc(C(F)(F)F)nc2c1	2 µg/mL (≈ 5.17 µM)
FC(F)(F)c1ccc(Nc2cc(C(F)(F)F)nc3c(C(F)(F)F)cccc23)nc1	0.5 µg/mL (≈ 1.18 µM)
FC(F)(F)Oc1ccc2c(Nc3ccc(C(F)(F)F)cn3)cc(C(F)(F)F)nc2c1	1 µg/mL (≈ 2.27 µM)
COc1ccc2c(Nc3cccc(OC(F)(F)F)c3)cc(C(F)(F)F)nc2c1	> 32 µg/mL
FC(F)(F)c1ccc2c(Nc3cccc(Br)c3)cc(C(F)(F)F)nc2c1	0.25 µg/mL (≈ 0.574 µM)
Oc1cc(C(F)(F)F)nc2cc(OC(F)(F)F)ccc12	4 µg/mL (≈ 13.5 µM)
Fc1cccc(Oc2cc(C(F)(F)F)nc3cc(C(F)(F)F)ccc23)c1	> 32 µg/mL
O=c1cc(C(F)(F)F)[nH]c2cc(C(F)(F)F)cc(N3CCOCC3)c12	> 32 µg/mL
COc1ccc2c(Nc3ccc(F)c(F)c3)cc(C(F)(F)F)nc2c1	> 32 µg/mL
FC(F)(F)c1ccc2c(N3CCOCC3)cc(C(F)(F)F)nc2c1	> 32 µg/mL
COc1ccc2c(O)cc(C(F)(F)F)nc2c1	640 µg/mL (≈ 2630 µM)
FC(F)(F)c1ccc2c(Nc3ccccc3Cl)cc(C(F)(F)F)nc2c1	> 16 µg/mL
